Like-named read-outs stand apart in the source and are kept apart here.
What was measured:
[1] = SC; slow release of M1 and M2 from the SC depot; cited from earlier work
[2] = Safety and tolerability assessment in the Phase 1 renal impairment trial; type: in vivo, human
Method in brief: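 Subjects admitted the day before a single 10 mg SC abdominal dose, kept on site for the first 3 days, then seen as outpatients daily to Day 8, with follow-up on Day 11. Ongoing monitoring covered AE recording (MedDRA preferred terms), vital signs, 12-lead ECGs, clinical laboratory tests, physical examinations and injection-site reactions.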

[3] = cited from earlier work
[4] = SBS patients; dose reduction by 50% recommended; cited from earlier work

Glepaglutide
effective half-life [1]: 88.3 h | serious AEs, deaths, or AEs leading to trial withdrawal ([2]; 16 subjects, single SC dose glepaglutide 10 mg): no serious AEs, deaths, or AEs leading to trial withdrawal | total number of AEs (all non-serious and mild) ([2]; reported in 3 of 16 subjects, single SC dose 10 mg): 6 | overall safety and tolerability ([2]; single SC dose 10 mg, normal renal function and severe renal impairment or ESRD): safe and well tolerated

native GLP-2: 33-amino acid intestinal growth factor secreted in response to nutrient intake
half-life ([3]; native GLP-2, in vivo): 5 to 7 min

teduglutide
AUC0–∞ and Cmax in moderate or severe renal impairment/ESRD [4]: elevated | half-life ([3]; teduglutide): approximately 2 h

From PMC10085944 (Clinical Pharmacokinetics, 2023)
